Experimental data reported in ChEMBL document CHEMBL1649486, “Comparative efficacies of telavancin and vancomycin in preventing device-associated colonization and infection by Staphylococcus aureus in rabbits” (2009).
Converted amounts (≈) assume the structure as drawn.

What was measured:
Assay type in all cases: functional
[1] = tested on: Staphylococcus aureus; assay: Antimicrobial activity against Staphylococcus aureus P1 infected in New Zealand rabbit assessed as decrease in catheter bacterial colonization rate at 45 mg/kg, iv (reference value: 100%); set-up: scale not given: the % may be the effect or the level left
Procedure, shortened: (§1)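 Female specific-pathogen-free New Zealand White rabbits, 4-7 months old, 3-4 kg, nine per group. Each got a single iv dose over ~2 min under anesthesia, with D5W as control. Six 2-cm polyurethane catheter segments were implanted subcutaneously in the back, and each surface was inoculated with 10^5 CFU MSSA P1 in Trypticase soy broth. Explants were sonicated in 2 ml saline and the sonicate cultured (detection limit 10 CFU). Colonization = inoculated strain grown from sonicate; rate = colonized/total devices.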

[2] = tested on: Staphylococcus aureus; assay: Antimicrobial activity against Staphylococcus aureus P1 infected in New Zealand rabbit assessed as decrease in catheter related infection rate at 30 mg/kg, iv (reference value: 100%); set-up: scale not given: the % may be the effect or the level left
Procedure, shortened: (§2)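 Female specific-pathogen-free New Zealand White rabbits, 4-7 months old, 3-4 kg, nine per group. Each got a single iv dose over ~2 min under anesthesia, with D5W as control. Six subcutaneous catheter segments per rabbit were surface-inoculated with 10^5 CFU MSSA P1. Infection = inoculated strain grown from both the device sonication culture and a swab of adjacent soft-tissue collection or wound discharge; rate = infected/total devices.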

[3] = tested on: Staphylococcus aureus; assay: Antimicrobial activity against Staphylococcus aureus P1 infected in New Zealand rabbit assessed as decrease in catheter related infection rate at 15 mg/kg, iv (reference value: 100%); set-up: scale not given: the % may be the effect or the level left; procedure, shortened: as §2
[4] = tested on: Staphylococcus aureus; assay: Antimicrobial activity against Staphylococcus aureus P1 infected in New Zealand rabbit assessed as decrease in catheter related infection rate at 45 mg/kg, iv (reference value: 100%); set-up: scale not given: the % may be the effect or the level left; procedure, shortened: as §2
[5] = tested on: Staphylococcus aureus; assay: Antimicrobial activity against Staphylococcus aureus P1 infected in New Zealand rabbit assessed as decrease in catheter bacterial colonization rate at 30 mg/kg, iv (reference value: 100%); set-up: scale not given: the % may be the effect or the level left; procedure, shortened: as §1
[6] = tested on: Staphylococcus aureus; assay: Antimicrobial activity against Staphylococcus aureus P1 infected in New Zealand rabbit assessed as decrease in catheter bacterial colonization rate at 15 mg/kg, iv (reference value: 100%); set-up: scale not given: the % may be the effect or the level left; procedure, shortened: as §1
[7] = tested on: Staphylococcus aureus; assay: Antimicrobial activity against Staphylococcus aureus P1 by macrodilution method
Procedure, shortened: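 MIC and minimal bactericidal concentration determined in triplicate by standard broth macrodilution against MSSA clinical isolate P1.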

## CCCCCCCCCCNCCN[C@@]1(C)C[C@H](O[C@H]2[C@H](Oc3c4cc5cc3Oc3ccc(cc3Cl)[C@@H](O)[C@@H](NC(=O)[C@@H](CC(C)C)NC)C(=O)N[C@@H](CC(N)=O)C(=O)N[C@H]5C(=O)N[C@H]3C(=O)N[C@H](C(=O)N[C@H](C(=O)O)c5cc(O)c(CNCP(=O)(O)O)c(O)c5-c5cc3ccc5O)[C@H](O)c3ccc(c(Cl)c3)O4)O[C@H](CO)[C@@H](O)[C@@H]2O)O[C@@H](C)[C@H]1O [TELAVANCIN]
[1]
  Activity: 11%
[2]
  Activity: 9%
[3]
  Activity: 35%
[4]
  Activity: 11%
[5]
  Activity: 11%
[6]
  Activity: 39%
[7]
  MBC: 1 mg/L (≈ 0.57 µM)
  MIC: 0.25 mg/L (≈ 0.142 µM)

## CN[C@H](CC(C)C)C(=O)N[C@H]1C(=O)N[C@@H](CC(N)=O)C(=O)N[C@H]2C(=O)N[C@H]3C(=O)N[C@H](C(=O)N[C@H](C(=O)O)c4cc(O)cc(O)c4-c4cc3ccc4O)[C@H](O)c3ccc(c(Cl)c3)Oc3cc2cc(c3O[C@@H]2O[C@H](CO)[C@@H](O)[C@H](O)[C@H]2O[C@H]2C[C@](C)(N)[C@H](O)[C@H](C)O2)Oc2ccc(cc2Cl)[C@H]1O [VANCOMYCIN]
[7]
  MBC: 8 mg/L (≈ 5.52 µM)
